Assay results of several laboratories.
Compare with care: the assays were run in different laboratories.
Effect on: cell growth or viability

With Cc1sc2c(c1C)C(c1ccc(Cl)cc1)=N[C@@H](CC(=O)NCCCCNC(=O)COc1cccc3c1C(=O)N(C1CCC(=O)NC1=O)C3=O)c1nnc(C)n1-2 (stereo partly shown) the IC50 was greater than 10000 nM (SK-BR-3; CCK-8; 72 h).
COc1cc(C(=O)c2nc(-c3cccc4[nH]ccc34)cs2)cc(OC)c1OC has an IC50 of 4.5 nM (M14; MTS; 72 h).
For C/C(=N/NC(=O)c1cn(-c2ccccc2)nc1-c1ccc(C)cc1)c1c(O)cc(C)oc1=O, the IC50 was 216000 nM (Vero; MTT; 48 h).
The IC50 of CC(=O)N1c2ccc(-c3ccc(C(=O)O)cc3)cc2[C@H](Nc2ccc(Cl)cc2)C[C@@H]1C is reported as 154 nM (MP41; ATP luminescence; 72 h).
Nc1ccccc1NC(=O)c1ccc(Cn2cnc3c(Nc4ccc(Cl)cc4)ncnc32)cc1 gave an IC50 of 1110 nM (HL-60; MTT; 72 h).
With CC1CCC(C(C)C)C(OC2=C(Cl)C(=O)c3ccccc3C2=O)C1 (stereo not shown) the IC50 was 4 µg/mL (SK-BR-3; MTT; 24 h).
COc1cc(C(=O)c2nc(-c3cccc4[nH]ccc34)c[nH]2)cc2c1OCO2 gave an IC50 of 3.6 nM (M14; MTS; 72 h).
For C[C@H]1[C@H](C)CC[C@]2(C)CC[C@]3(C)C(=CC(=O)[C@@H]4[C@@]5(C)CC[C@@H](O)[C@](C)(C(=O)NCc6cn(-c7ccc(Br)cc7)nn6)[C@@H]5CC[C@]43C)[C@H]12, the IC50 was 117000 nM (HDF; MTT; 24 h).
CNC(=S)N/N=C/c1cccc2cc3ccccc3nc12 gave an IC50 of 41800 nM (SK-BR-3; MTT; 48 h).
The IC50 of FC(F)(F)c1ccc(-c2cc(COc3cc(C(F)(F)F)nc4ccccc34)on2)cc1 is reported as greater than 100000 nM (HL-60; MTS; 72 h).
Nc1ccccc1NC(=O)c1ccc(Cn2cnc3c(Nc4ccc(Br)cc4F)ncnc32)cc1 gave an IC50 of 460 nM (U-266; MTT; 72 h).
COc1cc(C(=O)c2nc(-c3cccc4[nH]ccc34)c[nH]2)cc2c1OC=CO2 gave an IC50 of 7.3 nM (M14; MTS; 72 h).
COc1ccccc1-n1cc(CNC(=O)[C@@]2(C)[C@H](O)CC[C@@]3(C)[C@H]2CC[C@]2(C)[C@@H]3C(=O)C[C@@H]3[C@@H]4[C@@H](C)[C@H](C)CC[C@]4(C)CC[C@]32C)nn1 gave an IC50 of 105000 nM (HDF; MTT; 24 h).
COc1cc([C@@H]2c3cc4c(cc3[C@@H](O[C@@H]3O[C@@H]5CO[C@@H](C)O[C@H]5[C@H](O)[C@H]3O)[C@H]3COC(=O)[C@H]23)OCO4)cc(OC)c1O gave an IC50 of 30 nM (HL-60; MTS; 72 h).
COc1ccc(-n2cc(CNC(=O)[C@@]3(C)[C@H](O)CC[C@@]4(C)[C@H]3CC[C@]3(C)[C@@H]4C(=O)C=C4[C@@H]5[C@@H](C)[C@H](C)CC[C@]5(C)CC[C@]43C)nn2)cc1 gave an IC50 of 109000 nM (HDF; MTT; 24 h).
COc1ccc(-c2nc(N3CCOCC3)c3sc(CN(C)c4ncc(C(=O)NO)cn4)cc3n2)cn1 gave an IC50 of 5.96 nM (MP41; ATP luminescence; 72 h).
For Fc1ccc(NC(=S)N/N=C/c2cccc3cc4ccccc4nc23)cc1, the IC50 was greater than 50000 nM (SK-BR-3; MTT; 48 h).
The IC50 of COc1cc(C(=O)c2nc(-c3ccsc3)c[nH]2)cc(OC)c1OC is reported as 48.5 nM (M14; MTS; 72 h).
Cc1[nH]c2ccccc2c1CCNCc1ccc(/C=C/C(=O)NO)cc1 gave an IC50 of 14.3 nM (MP41; ATP luminescence; 72 h).
